# Data published in ChEMBL document CHEMBL2417366, “Synthesis of novel isothiazolopyridines and their in vitro evaluation against Mycobacterium and Propionibacterium acnes” (Bioorg Med Chem, 2013).
# The source made the active and inactive calls. No cut-off for these calls is given here.
# Key:
# [1] = tested on: Mycobacterium tuberculosis; assay: Antibacterial activity against Mycobacterium tuberculosis H37Rv assessed as growth inhibition at 6.25 ug/mL by BACTEC 460 radiometric assay relative to control; type: functional; details: read-out: GI
# Procedure, shortened: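 M. tuberculosis H37Rv grown in BACTEC 12B medium and tested once at 6.25 μg/mL in a primary screen. Growth was read radiometrically on the BACTEC 460 system and reported as % inhibition.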
# Vero = assay: Cytotoxicity against African green monkey Vero cells; type: cell-based; details: Chlorocebus sabaeus
# Procedure, shortened: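 VERO cells were exposed to serially diluted compound, starting at 10 x MIC where solubility in culture medium allowed. IC50 was determined, and the selectivity index was taken as VERO IC50 divided by the M. tuberculosis H37Rv MIC.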
# [2] = Selectivity index, ratio of IC50 for African green monkey Vero cells to MIC99 for Mycobacterium tuberculosis H37Rv; type: functional
# Procedure, shortened: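 Cytotoxicity was measured in VERO cells by serial dilution starting at 10× MIC where solubility in culture medium allowed, giving an IC50. SI = VERO IC50 ÷ MIC (99% inhibition) against M. tuberculosis H37Rv from the BACTEC 460 radiometric assay.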
# [3] = tested on: Mycobacterium tuberculosis; assay: Antibacterial activity against Mycobacterium tuberculosis H37Rv assessed as growth inhibition by BACTEC 460 radiometric assay; type: functional
# Procedure, shortened: (§1)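 Serial dilutions started at 6.25 μg/mL against H37Rv in BACTEC 12B medium, read on the BACTEC 460 radiometric system. MIC was taken as the lowest concentration inhibiting 99% of the inoculum.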
# [4] = tested on: Mycolicibacterium fortuitum; assay: Antibacterial activity against Mycobacterium fortuitum PCM 672 assessed as growth inhibition after 48 hrs by microplate Alamar blue assay; type: functional; details: PCM 672, 48 h
# Procedure, shortened: (§2)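 M. fortuitum PCM 672 pre-grown in liquid 79 medium at 37°C for 24 h under aerobic conditions, then diluted to about 2 x 10^5 cfu/mL. Compounds were DMSO stocks (1 mg/mL) diluted in medium, tested at 0.97-250 µg/mL. Incubated at 37°C for 48 h, then Alamar Blue plus 20% Tween 80 added for 2 h more. Read by fluorescence. MIC was the lowest concentration preventing the blue-to-pink change (≥90% growth inhibition). Run two or three times; means and standard error reported.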
# Mycobacterium avium [5] = assay: Antibacterial activity against Mycobacterium avium assessed as growth inhibition at 12.5 ug/mL relative to control; type: functional, organism-based
# Cutibacterium acnes [6] = assay: Antibacterial activity against Propionibacterium acnes PCM 2400 assessed as growth inhibition up to 250 ug/mL after 48 hrs by microplate Alamar blue assay; type: functional, organism-based
# [7] = tested on: Mycobacterium tuberculosis; assay: Antibacterial activity against Mycobacterium tuberculosis H37Rv assessed as growth inhibition up to 250 ug/mL by BACTEC 460 radiometric assay; type: functional, organism-based
# [8] = tested on: Mycobacterium tuberculosis; assay: Antibacterial activity against Mycobacterium tuberculosis assessed as growth inhibition; type: functional
# [9] = tested on: Mycolicibacterium fortuitum; assay: Antibacterial activity against Mycobacterium fortuitum PCM 672 assessed as growth inhibition up to 250 ug/mL after 48 hrs by microplate Alamar blue assay; type: functional, organism-based; procedure, shortened: as §2
# Mycobacterium avium [10] = assay: Antibacterial activity against Mycobacterium avium assessed as growth inhibition; type: functional
# Cutibacterium acnes [11] = assay: Induction of Propionibacterium acnes PCM 2400 replication at 0.97 to 250 ug/mL after 48 hrs by microplate Alamar blue assay relative to control; type: organism-based
# [12] = tested on: Mycolicibacterium fortuitum; assay: Bacteriostatic activity against Mycobacterium fortuitum PCM 672 at 0.97 to 250 ug/mL after 48 hrs by microplate Alamar blue assay relative to control; type: functional; procedure, shortened: as §2
# [13] = tested on: Mycolicibacterium fortuitum; assay: Induction of Mycobacterium fortuitum PCM 672 replication at 15.6 to 31.25 ug/mL after 48 hrs by microplate Alamar blue assay relative to control; type: organism-based; procedure, shortened: as §2
# Cutibacterium acnes [14] = assay: Antibacterial activity against Propionibacterium acnes PCM 2400 assessed as growth inhibition after 48 hrs by microplate Alamar blue assay; type: functional; details: PCM 2400, 48 h
# [15] = tested on: Mycobacterium tuberculosis; assay: Antibacterial activity against Mycobacterium tuberculosis H37Rv assessed as growth inhibition; type: functional; details: for MIC: Mycobacterium tuberculosis, H37Rv; procedure, shortened: as §1
# Cutibacterium acnes [16] = assay: Induction of Propionibacterium acnes PCM 2400 replication at 3.9 to 15.6 ug/mL after 48 hrs by microplate Alamar blue assay relative to control; type: organism-based
# Cutibacterium acnes [17] = assay: Bacteriostatic activity against Propionibacterium acnes PCM 2400 at 0.97 to 250 ug/mL after 48 hrs by microplate Alamar blue assay relative to control; type: functional
# [18] = tested on: Mycolicibacterium fortuitum; assay: Induction of Mycobacterium fortuitum PCM 672 replication at 0.97 to 250 ug/mL after 48 hrs by microplate Alamar blue assay relative to control; type: organism-based; procedure, shortened: as §2
# Mycobacterium avium [19] = assay: Antibacterial activity against Mycobacterium avium assessed as growth inhibition at 2 ug/mL relative to control; type: functional; details: read-out: GI
# Cutibacterium acnes [20] = assay: Induction of Propionibacterium acnes PCM 2400 replication at 15.6 ug/mL after 48 hrs by microplate Alamar blue assay relative to control; type: organism-based
# [21] = tested on: Mycobacterium tuberculosis; assay: Antibacterial activity against Mycobacterium tuberculosis H37Rv assessed as growth inhibition at 0.125 ug/mL by BACTEC 460 radiometric assay relative to control; type: functional; details: read-out: GI
smiles,measurement,setting,value
Cc1cc(C)c2c(=O)n(CCOCCOc3ccccc3)sc2n1,inhibition of growth at 6.25 µg/mL,[1],100%
same,IC50,Vero,4.1 µg/mL
same,Selectivity Index,[2],0.68
same,MIC99,[3],6.25 µg/mL
NNC(=O)c1ccncc1 [ISONIAZID],MIC50,[4],0.322 µg/mL
same,MIC90,[4],> 250 µg/mL
Cc1cc(C)c2c(=O)n(CCCN3CCN(c4cccc(Cl)c4)CC3)sc2n1,growth inhibition (GI),Mycobacterium avium [5],inactive
same,inhibition of growth at 6.25 µg/mL,[1],100%
same,IC50,Vero,3.3 µg/mL
same,Selectivity Index,[2],0.53
same,MIC99,[3],6.25 µg/mL
Cc1cc(C)c2c(=O)n(CN(Cc3ccc(Cl)cc3)Cn3sc4nc(C)cc(C)c4c3=O)sc2n1,growth inhibition (GI),Cutibacterium acnes [6],inactive
same,growth inhibition (GI),[7],inactive
Cc1cc(C)c2c(=O)n(CC(O)CN3CCC(Cc4ccccc4)CC3)sc2n1 (stereo not drawn),inhibition of growth at 6.25 µg/mL,[1],100%
same,IC50,Vero,1.6 µg/mL
same,Selectivity Index,[2],0.25
same,MIC99,[3],6.25 µg/mL
Cc1cc(C)c2c(OCCOC(=O)NC(C)(C)C)nsc2n1,inhibition of growth at 6.25 µg/mL,[1],16%
Cc1cc(C)c2c(=O)n(CC(=O)N3CCN(C)CC3)sc2n1,inhibition of growth at 6.25 µg/mL,[1],100%
same,IC50,Vero,7 µg/mL
same,Selectivity Index,[2],1.12
same,MIC99,[3],6.25 µg/mL
Cc1cc(C)c2c(=O)n(CN3CCN(c4ccc([N+](=O)[O-])cc4)CC3)sc2n1,MIC50,[4],197 µg/mL
same,MIC,[8],< 1 µg/mL
same,growth inhibition (GI),Cutibacterium acnes [6],inactive
same,growth inhibition (GI),[9],inactive
same,MIC,Mycobacterium avium [10],< 1 µg/mL
COc1ccc(CN(Cn2sc3nc(C)cc(C)c3c2=O)Cn2sc3nc(C)cc(C)c3c2=O)cc1OC,Activity,Cutibacterium acnes [11],10%
same,inhibition of growth at 6.25 µg/mL,[1],8%
same,growth inhibition (GI),[9],inactive
same,inhibition (INH),[12],21%
Cc1cc(C)c2c(=O)n(CCOC(=O)NC(C)(C)C)sc2n1,Activity,[13],10%
same,MIC90,Cutibacterium acnes [14],3.2 µg/mL
same,growth inhibition (GI),[7],inactive
O=c1c2ccccc2sn1CO,growth inhibition (GI),[15],100%
same,MIC,[15],12.5 µg/mL
Cc1cc(C)c2c(OCCOC(=O)Nc3ccccc3)nsc2n1,growth inhibition (GI),Cutibacterium acnes [6],inactive
same,growth inhibition (GI),[9],inactive
same,growth inhibition (GI),[7],inactive
CCCCNC(=O)OCCOc1nsc2nc(C)cc(C)c12,MIC50,[4],125 µg/mL
same,Activity,Cutibacterium acnes [16],> 50%
same,growth inhibition (GI),[9],inactive
same,growth inhibition (GI),[7],inactive
Cc1cc(C)c2c(=O)n(CC(O)CN3CCN(c4cccc(C(F)(F)F)c4)CC3)sc2n1 (stereo not drawn),growth inhibition (GI),Mycobacterium avium [5],inactive
same,inhibition of growth at 6.25 µg/mL,[1],100%
same,IC50,Vero,4.2 µg/mL
same,Selectivity Index,[2],2.69
same,MIC99,[3],1.56 µg/mL
Cc1cc(C)c2c(=O)n(CN(Cc3ccccn3)Cn3sc4nc(C)cc(C)c4c3=O)sc2n1,inhibition of growth at 6.25 µg/mL,[1],4%
same,inhibition (INH),Cutibacterium acnes [17],36%
same,growth inhibition (GI),Cutibacterium acnes [6],inactive
CCCCNC(=O)OCCn1sc2nc(C)cc(C)c2c1=O,MIC50,[4],125 µg/mL
same,growth inhibition (GI),Cutibacterium acnes [6],inactive
same,growth inhibition (GI),[9],inactive
same,growth inhibition (GI),[7],inactive
Cc1cc(C)c2c(OCCOCCOc3ccccc3)nsc2n1,growth inhibition (GI),Cutibacterium acnes [6],inactive
same,growth inhibition (GI),[7],inactive
CC[C@H]1OC(=O)[C@H](C)[C@@H](O[C@H]2C[C@@](C)(OC)[C@@H](O)[C@H](C)O2)[C@H](C)[C@@H](O[C@@H]2O[C@H](C)C[C@H](N(C)C)[C@H]2O)[C@](C)(O)C[C@@H](C)C(=O)[C@H](C)[C@@H](O)[C@]1(C)O [ERYTHROMYCIN],MIC50,Cutibacterium acnes [14],< 1 µg/mL
same,MIC90,Cutibacterium acnes [14],< 1 µg/mL
CCNC(=O)OCCOc1nsc2nc(C)cc(C)c12,inhibition of growth at 6.25 µg/mL,[1],6%
same,MIC50,Cutibacterium acnes [14],184 µg/mL
same,growth inhibition (GI),Cutibacterium acnes [6],inactive
same,Activity,[18],10%
Cc1cc(C)c2c(=O)n(CN(Cc3ccccc3Cl)Cn3sc4nc(C)cc(C)c4c3=O)sc2n1,growth inhibition (GI),Cutibacterium acnes [6],inactive
same,growth inhibition (GI),[7],inactive
Cc1cc(C)c2c(=O)n(CCN3CCN(c4ccc([N+](=O)[O-])cc4)CC3)sc2n1,MIC,[8],< 1 µg/mL
same,MIC50,Cutibacterium acnes [14],< 1 µg/mL
same,MIC90,Cutibacterium acnes [14],< 1 µg/mL
same,growth inhibition (GI),[9],inactive
same,inhibition (INH),[12],40%
same,MIC,Mycobacterium avium [10],< 1 µg/mL
Cc1cc(C)c2c(=O)n(CCOC(=O)Nc3ccccc3)sc2n1,inhibition of growth at 6.25 µg/mL,[1],12%
same,growth inhibition (GI),Cutibacterium acnes [6],inactive
same,growth inhibition (GI),[9],inactive
same,inhibition (INH),[12],42%
Cc1cc(C)c2c(=O)n(CO)sc2n1,growth inhibition (GI),[15],65%
same,MIC,[15],12.5 µg/mL
CC[C@H]1OC(=O)[C@H](C)[C@@H](O[C@H]2C[C@@](C)(OC)[C@@H](O)[C@H](C)O2)[C@H](C)[C@@H](O[C@@H]2O[C@H](C)C[C@H](N(C)C)[C@H]2O)[C@](C)(OC)C[C@@H](C)C(=O)[C@H](C)[C@@H](O)[C@]1(C)O [CLARITHROMYCIN],inhibition of growth at 2 µg/mL,Mycobacterium avium [19],98%
COc1ccccc1CN(Cn1sc2nc(C)cc(C)c2c1=O)Cn1sc2nc(C)cc(C)c2c1=O,MIC50,[4],< 1 µg/mL
same,MIC90,[4],< 1 µg/mL
same,MIC50,Cutibacterium acnes [14],38 µg/mL
same,growth inhibition (GI),Cutibacterium acnes [6],inactive
same,growth inhibition (GI),[7],inactive
Cc1cc(C)c2c(=O)n(CN(Cc3ccccc3)Cn3sc4nc(C)cc(C)c4c3=O)sc2n1,inhibition of growth at 6.25 µg/mL,[1],6%
same,Activity,Cutibacterium acnes [20],10%
COc1ccc(CN(Cn2sc3nc(C)cc(C)c3c2=O)Cn2sc3nc(C)cc(C)c3c2=O)cc1,Activity,Cutibacterium acnes [11],10%
same,growth inhibition (GI),[7],inactive
CCNC(=O)OCCn1sc2nc(C)cc(C)c2c1=O,inhibition of growth at 6.25 µg/mL,[1],17%
same,MIC50,Cutibacterium acnes [14],6.9 µg/mL
same,growth inhibition (GI),Cutibacterium acnes [6],inactive
CO[C@H]1/C=C/O[C@@]2(C)Oc3c(C)c(O)c4c(O)c(c(/C=N/N5CCN(C)CC5)c(O)c4c3C2=O)NC(=O)/C(C)=C\C=C\[C@H](C)[C@H](O)[C@@H](C)[C@@H](O)[C@@H](C)[C@H](OC(C)=O)[C@@H]1C [RIFAMPIN],inhibition of growth at 0.125 µg/mL,[21],98%
same,IC50,Vero,58 µg/mL
same,MIC99,[3],0.125 µg/mL
